The list is not random: actives were taken first. Their share in the collection is about 2.2%.
APP transl inh: APP translation inhibition; 0.82% of 190,000 active; SH-SY5Y APP 5'UTR-luciferase reporter, luminescence; inhibition, % at 2 µM;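 active means inhibition above a set limit, derived from the sample mean plus 3 SD, cut at about 45% in these data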
IEC-6 tox: IEC-6 cytotoxicity, counter-screen for KLF5 inhibitors. luminescence viability. inhibition, % at 5 µM. AID 1825. 0.78% of 290,000 active; in the data active means inhibition above about 22%
Ba/F3 V617F tox: lowers viability of Ba/F3 cells expressing EpoR and JAK2V617F; ATP luminescence; inhibition, % at 5.6 µM; 1.1% of 220,000 active; AID 1446;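 active means inhibition above the campaign mean plus 3 SD over all tested compounds, cut at about 24% in these data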;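 further: cytokine-independent growth of Ba/F3 cells driven by EpoR plus mutant JAK2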
MT stabilizer: microtubule stabilizers in HeLa cells; HeLa tubulin immunostaining HCS, 24 h; share of cells brighter than vehicle mean+2SD; % tubulin-high responders, % at 10 µM; 0.83% of 200,000 active; AID 2205;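 active means plate Z-score above 3 for both tubulin-high and condensed-nucleus cell shares, with cell loss under 80%, at 10 µM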;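 further: anti alpha tubulin signal scored within the nucleus-defined area of each cell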
bCat nuc transl: beta-catenin nuclear translocation modulation; HeLa beta-catenin nuclear translocation, immunofluorescence imaging; nuclear translocation activity, % at 5 µM; 0.3% of 190,000 active; AID 1665;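 active means nuclear translocation activity above 50% at 5 µM, with a well cell count of 50 or more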;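 further: per-cell ratio of nuclear to cytoplasmic median beta-catenin stain intensity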
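System: Human HeLa cells, endogenous beta-catenin | Compound dosing: 5 µM primary, 0.02–20 µM confirmation | Timing: 24 h compound exposure at 37°C, 5% CO2 | Measured by: Fluorescence imaging of beta-catenin antibody stain plus DAPI | Read-out basis: % activation of per-cell nuclear versus cytoplasmic median beta-catenin signal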
BaF3 parental: parental Ba/F3 viability inhibition as JAK2V617F counter-screen. CellTiter-Glo ATP luminescence. AID 1486. 1.1% of 220,000 active. inhibition, % at 5.6 µM;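 active means inhibition above a per-campaign cutoff, the mean inhibition of all tested compounds plus 3 SD, cut at about 27% in these data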
Of the large screens only hits and unclear results are named; the others gave an inactive call.

COc1ccc(C2=NN(CC(=O)Nc3ccccc3C)C(=O)CC2)cc1	BaF3 parental 57.5 (no result: APP transl inh, MT stabilizer)
CCNC(=S)NNC(=O)c1cccn(Cc2ccc(Cl)cc2Cl)c1=O	none (no result: bCat nuc transl)
CCC(=O)NC1=C(Cl)C(=O)C(NC(=O)CC)=C(Cl)C1=O	IEC-6 tox 73 (no result: APP transl inh, MT stabilizer)
Cc1cc(C)cc(Nc2c3c(nc4ncnn24)CCC3)c1	MT stabilizer 12
Cc1ccccc1NC(=O)CSc1nc2cc3c(cc2cc1C)CCC3	MT stabilizer 35.7 (no result: bCat nuc transl)
CC(=O)Nc1cccc(NC(=S)Nc2cccc(Cl)c2C)c1	BaF3 parental 89.6
CCNc1nc(OC)nc(SCC(=O)Nc2ccccc2)n1	MT stabilizer 13
COc1ccc(C2C(C#N)=C(N)Oc3c2ccc2cccnc32)cc1OC (centres undefined)	APP transl inh 92.3, Ba/F3 V617F tox 77.7, MT stabilizer 16.2, bCat nuc transl 60.9, BaF3 parental 76.3
CC1CN(Cc2ccccc2)C(C)CC1O (centres undefined)	none
COc1cc(C(=O)Nc2ccc(S(=O)(=O)Nc3nccc(C)n3)cc2)c([N+](=O)[O-])cc1OC	none (no result: APP transl inh, MT stabilizer)
O=C(COc1ccccc1-c1ccccc1)N/N=C/c1cccc2ccccc12	APP transl inh 95, bCat nuc transl 112
C/C(=C\C(=O)c1ccc(Br)cc1)Nc1ccc(Cl)cc1	BaF3 parental 92.5
Cn1c(O)c(N=NC(=S)Nc2ccccc2F)c2cc(S(=O)(=O)N3CCOCC3)ccc21	APP transl inh 46
CCCC(=O)Nc1cccc(NC(=O)c2cccc([N+](=O)[O-])c2C)c1	none (no result: bCat nuc transl)
Fc1ccc(Br)cc1C1C=C(c2ccc(Br)cc2)Nc2ncnn21 (centres undefined)	MT stabilizer 49
Cc1ccc(C)c(-n2c3nc(=O)[nH]c(=O)c-3cc3cc([N+](=O)[O-])ccc32)c1	APP transl inh 91, bCat nuc transl 93, BaF3 parental 56
O=C(CCC1CCCC1)N=C1SC2CS(=O)(=O)CC2N1c1ccccc1F (centres undefined)	none (no result: APP transl inh, Ba/F3 V617F tox, MT stabilizer, bCat nuc transl, BaF3 parental)
Cc1cc(C)c(S(=O)(=O)/N=C2/C=C(Sc3ncn[nH]3)C(=O)c3ccccc32)cc1C	APP transl inh 88.8, Ba/F3 V617F tox 40.6
Cc1ccc(NC(=O)CCNS(=O)(=O)c2cccc3nsnc23)cc1F	none (no result: APP transl inh, Ba/F3 V617F tox, MT stabilizer, bCat nuc transl, BaF3 parental)
O=[N+]([O-])c1ccc(CN2CCOCCOCCN(Cc3ccc([N+](=O)[O-])cc3)CCOCC2)cc1	none
O=C(c1cc([N+](=O)[O-])[nH]n1)N1CCSCC1	none (no result: APP transl inh, MT stabilizer)
O=C(Cc1nc2ccccc2[nH]1)c1ccc(Br)cc1	none
C=CCOc1c(Br)cc(/C=N/Nc2ccc(C(=O)O)cc2)cc1OCC	IEC-6 tox 39
COc1cccc(OC)c1C(=O)Nc1cc(C)nn1-c1nc2ccccc2[nH]1	MT stabilizer 9.3
N#CCCn1cc(C(=O)Nc2ccc(C(=O)O)cc2)c(-c2cc3ccccc3o2)n1	none
O=C(N1CCCCC1)N1CCN(C(c2ccccc2)c2ccccc2)CC1	none (no result: APP transl inh)
Cc1ccc2[nH]c3c(N4CCCCCC4)ncnc3c2c1	Ba/F3 V617F tox 46.4, BaF3 parental 47.9
Cc1ccc(C(=O)N/C(=C\c2ccc(-c3cccc([N+](=O)[O-])c3)o2)C(=O)NCCCN(C)C)cc1	none (no result: APP transl inh, Ba/F3 V617F tox, MT stabilizer, bCat nuc transl, BaF3 parental)
c1cncc(-c2csc(-c3cccnc3)n2)c1	none (no result: APP transl inh, Ba/F3 V617F tox, MT stabilizer, bCat nuc transl, BaF3 parental)
Cc1cc[n+](-c2ccccc2)c2ccccc12	Ba/F3 V617F tox 67.8, BaF3 parental 65.2
Oc1ccc(-c2csc(-c3cccnc3)n2)c(O)c1	MT stabilizer 12.0
CC(C)CC(=O)NC(c1cccs1)c1ccc2cccnc2c1O (centres undefined)	APP transl inh 82, Ba/F3 V617F tox 65, BaF3 parental 75
NC(=O)c1ccc[n+](Cc2ccccc2)c1	none
C/C(=N\NC(=O)c1ccc(Cl)c(Cl)c1)c1ccc(Br)s1	APP transl inh 52
O=C(NC(=S)NC1CC1)c1cccnc1	none
COc1ccc(-c2n(Cc3ccccc3)c3ccccc3[n+]2Cc2ccccc2)cc1	Ba/F3 V617F tox 96.0, MT stabilizer 10.9, BaF3 parental 74.5
O=C1OCC2=C1C(c1ccc(F)cc1)Sc1ccccc1N2 (centres undefined)	none
CSCCC(NS(=O)(=O)c1cccs1)C(=O)NCc1cccs1 (centres undefined)	APP transl inh 47.3
O=C(CSc1n[nH]c(-c2cccs2)n1)N1CCCc2ccccc21	none
Cc1ccc(C(=O)Nc2cccc(C(F)(F)F)c2)cc1NC(=O)c1csc(-c2ccncc2)n1	bCat nuc transl 70 (no result: APP transl inh, IEC-6 tox, Ba/F3 V617F tox, MT stabilizer, BaF3 parental)
Nc1cc(C(=O)O)ccc1N1CCCCC1	none
O=c1c2c(-c3ccccc3)csc2ncn1/N=C/c1cccc([N+](=O)[O-])c1O	none
O=C(NC1CCCc2ccccc21)c1ccccc1 (centres undefined)	none
Cc1nc(NCCC(C)C)c2nnn(Cc3ccccc3)c2n1	none (no result: APP transl inh, Ba/F3 V617F tox, MT stabilizer, bCat nuc transl, BaF3 parental)
CO/N=C\CC(=O)Nc1ccc(Cl)cc1Cl	MT stabilizer 10.4
C=CCn1c(SCC(=O)NCC2CCCO2)nnc1-c1ccccc1 (centres undefined)	none
CN(C)c1cc[n+](CC(=O)c2ccc(OC(F)F)cc2)cc1	Ba/F3 V617F tox 39.7, BaF3 parental 47.1 (no result: APP transl inh, MT stabilizer)
COc1ccc(Nc2nc3ccc(C)cc3cc2C#N)c(OC)c1	none
COc1ccc(N2C(=O)C(Cl)=C(Oc3cccc(OC)c3)C2=O)cc1	APP transl inh 49.3
Cc1ccc(Cn2ccc(NC(=O)CCSc3nc(-c4ccco4)cc(C(F)(F)F)n3)n2)cc1	MT stabilizer 36
COc1cc(C2C(C#N)=C(N)Oc3cc(N)ccc32)cc(OC)c1OC (centres undefined)	APP transl inh 95.3, MT stabilizer 18.4, bCat nuc transl 71.4
CCCCCCCNC1=CC(=O)CC(c2ccco2)C1 (centres undefined)	Ba/F3 V617F tox 29.2, BaF3 parental 37.9 (no result: bCat nuc transl)
NC(=O)C(=O)N/N=C/c1c2ccccc2cc2ccccc12	none (no result: APP transl inh, Ba/F3 V617F tox, MT stabilizer, bCat nuc transl, BaF3 parental)
NS(=O)(=O)c1ccc(CNC(=O)/C=C/c2ccco2)cc1	Ba/F3 V617F tox 93, BaF3 parental 56 (no result: APP transl inh, MT stabilizer)
CCc1ccc(C2=CC(c3cc(Br)ccc3F)n3ncnc3N2)cc1 (centres undefined)	MT stabilizer 30
O=C(NC(=S)NC1CCCCCCCCCCC1)c1cccnc1	BaF3 parental 65.2 (no result: bCat nuc transl)
O=C(NCc1cccs1)C(Cc1ccccc1)NS(=O)(=O)c1cccs1 (centres undefined)	none
COCCCNC(=S)NNC(=O)C1CC1c1ccc(C(C)(C)C)cc1 (centres undefined)	BaF3 parental 37.9
Cc1ccc(Cl)cc1NC(=O)NCc1cccnc1	none (no result: APP transl inh, Ba/F3 V617F tox, MT stabilizer, bCat nuc transl, BaF3 parental)
CCOc1cc(CNCCc2ccc(S(N)(=O)=O)cc2)ccc1OCC(=O)NC1CCCCC1	APP transl inh 65.4
COc1ccc(C(=O)O)cc1S(=O)(=O)Nc1ccccc1-c1ccccc1	none (no result: APP transl inh, Ba/F3 V617F tox, MT stabilizer, bCat nuc transl, BaF3 parental)
Cc1ccc2[nH]c3c(N4CCN(Cc5ccccc5)CC4)ncnc3c2c1	none
CCOC(=O)c1[nH]c(C)c(CC(C)C)c1C	none

From PubChem
